SMILES strings stand for the structures.

Data set [1] concerns Oryctolagus cuniculus. Description: 10 mg/kg of [14C]- radiolabeled compound was intravenously […] injected in rabbit, and radioactivity content in feces was estimated (total). Type of data set: ADME, organism-based. Conditions: in vivo, iv. The method in brief: (§1)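 Male New Zealand white rabbit (825 g), [14C]-labelled drug given intravenously at 10 mg/kg. Urine collected at 6, 24, 48 and 72 h and feces at 24, 48 and 72 h post-dose. Radioactivity is counted and expressed as % of administered dose.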

The species named for data set [2] is Mus musculus. The experiment in a line: (§2) Dose that causes approximately 50% lethality in mice, when given perorally. Type of data set: functional. Conditions: po. The method in brief: (§3)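 Mice in groups of one to three were dosed orally. Deaths were scored on day 7 after dosing, and the LD50 was obtained by graphical interpolation.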
In data set [3] the test system is Oryctolagus cuniculus. The experiment in a line: 25 mg/kg of [14C]- radiolabeled compound was perorally injected in rabbit, and radioactivity content in urine was estimated (total). Format: ADME, organism-based. Conditions: in vivo, po. In a few lines:
(§4)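 Male New Zealand white rabbit (825 g) dosed by gavage at 25 mg/kg. The dosing solution was [14C]-labelled plus unlabelled drug in distilled water, 2 mg free base/mL, specific activity 1183 dpm/μg. Urine collected at 6, 24, 48 and 72 h and feces at 24, 48 and 72 h. Radioactivity is expressed as % of administered dose.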

In data set [4] the test system is Oryctolagus cuniculus. The experiment in a line: 10 mg/kg of [14C]- radiolabeled compound was intravenously […] injected in rabbit, and radioactivity content in feces was estimated at 48-72 h. Type of data set: ADME, organism-based. The settings on record: in vivo, iv. In a few lines:
as §1

Data set [5] deals with Oryctolagus cuniculus. Description: 25 mg/kg of [14C]- radiolabeled compound was perorally injected in rabbit, and radioactivity content in urine was estimated at 48-72 h. Type of data set: ADME, organism-based. Conditions: in vivo, po. The method in brief: as §4
The test system of data set [6] is Oryctolagus cuniculus. The experiment in a line: 25 mg/kg of [14C]- radiolabeled compound was perorally injected in rabbit, and radioactivity content in urine was estimated at 24-48 h. Type of data set: ADME, organism-based. Conditions: in vivo, po. In a few lines:
as §4

For data set [7], the system named is Oryctolagus cuniculus. Description: 10 mg/kg of [14C]- radiolabeled compound was intravenously injected in rabbit, and radioactivity content in urine was estimated at 0-6 h. Type of data set: ADME, organism-based. Conditions: in vivo, iv. In a few lines:
as §1

Data set [8] concerns Oryctolagus cuniculus. Description: 10 mg/kg of [14C]- radiolabeled compound was intravenously injected in rabbit, and radioactivity content in urine was estimated (total). Format: ADME, organism-based. Conditions: in vivo, iv. In a few lines: as §1
Data set [9] deals with Oryctolagus cuniculus. The experiment in a line: 25 mg/kg of [14C]- radiolabeled compound was orally (gavage) injected in rabbit, and radioactivity content in feces was estimated (total). Format: ADME, organism-based. Conditions: in vivo, po. The method in brief:
as §4

Data set [10] has as its system Oryctolagus cuniculus. The experiment in a line: 10 mg/kg of [14C]- radiolabeled compound was intravenously injected in rabbit, and radioactivity content in urine was estimated at 6-24 h. Format: ADME, organism-based. Conditions: in vivo, iv. The method in brief:
as §1

Data set [11] concerns Oryctolagus cuniculus. The experiment in a line: 10 mg/kg of [14C]- radiolabeled compound was intravenously […] injected in rabbit, and radioactivity content in feces was estimated at 0-24 h. Format: ADME, organism-based. The settings on record: in vivo, iv. In a few lines:
as §1

The test system of data set [12] is Oryctolagus cuniculus. Description: 10 mg/kg of [14C]- radiolabeled compound was intravenously […] injected in rabbit, and radioactivity content in feces was estimated at 24-48 h. Format: ADME, organism-based. The settings on record: in vivo, iv. The method in brief:
as §1

The test system of data set [13] is Oryctolagus cuniculus. The experiment in a line: 25 mg/kg of [14C]- radiolabeled compound was orally (gavage) injected in rabbit, and radioactivity content in feces was estimated at 24-48 h. Format: ADME, organism-based. Conditions: in vivo, po. The method in brief: as §4
Data set [14] deals with Oryctolagus cuniculus. Description: 25 mg/kg of [14C]- radiolabeled compound was orally (gavage) injected in rabbit, and radioactivity content in feces was estimated at 0-24 h. Type of data set: ADME, organism-based. The settings on record: in vivo, po. The method in brief: as §4
Data set [15] has as its system Oryctolagus cuniculus. The experiment in a line: 25 mg/kg of [14C]- radiolabeled compound was perorally injected in rabbit, and radioactivity content in urine was estimated at 6-24 h. Type of data set: ADME, organism-based. Conditions: in vivo, po. In a few lines: as §4
Data set [16] has as its system Oryctolagus cuniculus. Description: 10 mg/kg of [14C]- radiolabeled compound was intravenously injected in rabbit, and radioactivity content in urine was estimated at 24-48 h. Type of data set: ADME, organism-based. Conditions: in vivo, iv. The method in brief: as §1
Data set [17] deals with Oryctolagus cuniculus. Description: 25 mg/kg of [14C]- radiolabeled compound was orally (gavage) injected in rabbit, and radioactivity content in feces was estimated at 48-72 h. Type of data set: ADME, organism-based. The settings on record: in vivo, po. The method in brief: as §4
The subject of data set [18] is Oryctolagus cuniculus. Description: 10 mg/kg of [14C]- radiolabeled compound was intravenously injected in rabbit, and radioactivity content in urine was estimated at 48-72 h. Format: ADME, organism-based. Conditions: in vivo, iv. In a few lines:
as §1

The subject of data set [19] is Oryctolagus cuniculus. The experiment in a line: 25 mg/kg of [14C]- radiolabeled compound was perorally injected in rabbit, and radioactivity content in urine was estimated at 0-6 h. Format: ADME, organism-based. Conditions: in vivo, po. The method in brief: as §4
In data set [20] the test system is Mus musculus. The experiment in a line: (§5) Dose that causes approximately 50% lethality in mice, when given intravenously. Format: functional. Conditions: iv.
In data set [21] the test system is Indolethylamine N-methyltransferase (Oryctolagus cuniculus). Description: In vivo evaluation of specific activity against rabbit lung Indoleethylamine-N-methyltransferase at intravenous dose of 4 mg/kgmade acidic to pH 2 with dil. HCl.
Data set [22] has the same test system. The experiment in a line: Compound tested for inhibitory activity against rabbit lung Indoleethylamine-N-methyltransferase at oral dose 25 mg/kg.
A short description of data set [23]: as §2. Format: ADME, organism-based. Conditions: mouse, in vivo, po. The method in brief:
as §3

The target of data set [24] is Indolethylamine N-methyltransferase (Homo sapiens) (UniProt O95050). Description: In vitro evaluation of Indoleethylamine-N-methyltransferase in human lung preparations for the ability to inhibit conversion of N-methyltryptamine (NMT) to N,N-dimethyltryptamine (DMT) at dose 2.5 ug/mL. Type of data set: tissue-based. In a few lines:
(§6)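 Human lung INMT was taken from the 50000g supernatant, cut with 40-60% ammonium sulfate, dialysed and purified on Sephadex G-150. The reaction contained 0.007 M N-methyltryptamine stock, S-[methyl-14C]adenosylmethionine and potassium phosphate, pH 7.9, in 0.105 mL, run 90 min at 37 °C. It was stopped with borate at pH 10. [14C]DMT was extracted into isoamyl alcohol and counted by scintillation.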

Data set [25] shares this target. The experiment in a line: In vitro evaluation of Indoleethylamine-N-methyltransferase in human lung preparations for the ability to inhibit conversion of N-methyltryptamine (NMT) to N,N-dimethyltryptamine (DMT) at dose 25 ug/mL. Type of data set: tissue-based. The method in brief:
as §6

A short description of data set [26]: as §5. Format: ADME, organism-based. Conditions: mouse, in vivo, iv.
For data set [27], the system named is Indolethylamine N-methyltransferase (Oryctolagus cuniculus). The experiment in a line: In vivo evaluation of specific activity against rabbit lung Indoleethylamine-N-methyltransferase at oral dose of 25 mg/kg.
For data set [28] the test system is unchanged. The experiment in a line: Compound tested for inhibitory activity against rabbit lung Indoleethylamine-N-methyltransferase at 4 mg/kg intravenously.
Data set [29] shares this test system. Description: Compound tested for specific activity against rabbit lung Indoleethylamine-N-methyltransferase at oral dose of 20 mg/kg.
For data set [30] the test system is unchanged. The experiment in a line: Compound tested for specific activity against rabbit lung Indoleethylamine-N-methyltransferase at intravenous dose of 10 mg/kg.
The test system is the same in data set [31]. The experiment in a line: Compound tested for inhibitory activity against rabbit lung Indoleethylamine-N-methyltransferase at oral dose 25 mg/kg *(p<0.026).
The test system is the same in data set [32]. Description: Compound tested for inhibitory activity against rabbit lung Indoleethylamine-N-methyltransferase at intravenous dose 4 mg/kg *(p<0.027).
Data set [33] has the same test system. The experiment in a line: In vivo evaluation of inhibitory activity against rabbit lung Indoleethylamine-N-methyltransferase at intravenous dose 10 mg/kg *(p<0.02).
Data set [34] shares this test system. Description: In vivo evaluation of specific activity against rabbit lung Indoleethylamine-N-methyltransferase at intravenous dose of 4 mg/kg.
Data set [35] shares this test system. Description: Compound tested for inhibitory activity against rabbit lung Indoleethylamine-N-methyltransferase at intravenous dose 4 mg/kg *(p<0.008.
A short description of data set [36]: Dose that causes approximately 50% lethality in mice, when given intraperitoneally. Format: ADME, organism-based. The settings on record: mouse, in vivo, ip.

Chain of Indolethylamine N-methyltransferase (Homo sapiens) (O95050 whole entry): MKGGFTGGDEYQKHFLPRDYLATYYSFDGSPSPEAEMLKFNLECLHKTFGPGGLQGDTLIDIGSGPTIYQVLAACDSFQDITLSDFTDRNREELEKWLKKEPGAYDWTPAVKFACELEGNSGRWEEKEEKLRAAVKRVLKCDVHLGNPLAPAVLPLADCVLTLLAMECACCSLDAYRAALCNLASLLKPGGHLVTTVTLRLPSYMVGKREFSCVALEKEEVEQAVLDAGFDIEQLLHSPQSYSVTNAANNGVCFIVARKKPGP

`CN1CCSC1=N`: the Dose excreted in the data set with Oryctolagus cuniculus [1] was 4.3%; in the data set with Oryctolagus cuniculus [3] it was 89.7%; with Oryctolagus cuniculus [4] it was 0.3%; in the data set on Oryctolagus cuniculus [5] it was 1.6%; in the data set with Oryctolagus cuniculus [6] it was 2.9%; with Oryctolagus cuniculus [7] it was 46.5%. Further, the Dose excreted is 82.8% in the data set with Oryctolagus cuniculus [8]; 3.9% in the data set with Oryctolagus cuniculus [9]; 27.7% in the data set on Oryctolagus cuniculus [10]; 3.1% with Oryctolagus cuniculus [11]; 0.9% in the data set on Oryctolagus cuniculus [12]; 0.6% in the data set on Oryctolagus cuniculus [13]. Moreover, the Dose excreted in the data set with Oryctolagus cuniculus [14] is 3.2%; with Oryctolagus cuniculus [15], 38.8%; with Oryctolagus cuniculus [16] it was 5.3%; in the data set with Oryctolagus cuniculus [17] it was 0.1%; in the data set on Oryctolagus cuniculus [18], 3.3%; in the data set with Oryctolagus cuniculus [19] it was 46.4%. In addition, the LD50 (usually the dose at which mortality reaches 50%) in the data set listed under Mus musculus [2] was found to be 432 mg/kg; with Mus musculus [20], 118 mg/kg.

`CC(=O)NCC(=O)/N=C1\SCCN1C`: the Specific activity was determined as 33200 dpm in [21] and 11600 dpm in data set [27]. Moreover, the inhibition (in general, the relative decrease from the control value, in per cent) came out at 84.9% in data set [22], 24% in [24], 51% in [25] and 60.6% in data set [28]. In addition, the 50% lethal dose (LD50) in data set [23] turned out to be 936 mg/kg; in [26] it was 408 mg/kg.

For `CN1CCS/C1=N\C(=O)OC(C)(C)C`, the figures for the median lethal dose (LD50) in [23] and in data set [26] were 306 mg/kg and 68 mg/kg, respectively. This molecule also had an inhibition in data set [25] of 6%.

For the molecule `CC(=O)CC(=O)/N=C1\SCCN1C`, the inhibition is 24% in data set [24] and 51% in [25].

For the molecule `CN1CCS/C1=N\C(=O)CCC(=O)O`, the results for the Specific activity in data set [29] and in data set [30] were 34000 dpm and 36100 dpm, respectively. Moreover, the inhibition in data set [29] was found to be 11.4%; in [25], 20%; in [30], 35.8%. For the same molecule, the LD50 is greater than 8 mg/kg in data set [23] and 1280 mg/kg in [26].

Turning to `CN1CCS/C1=N\CNC(=O)c1ccccc1`, the LD50 in [23] amounted to 534 mg/kg; in [26], 122 mg/kg.

For `CN1CCS/C1=N\S(=O)(=O)[O-].[Na+]`, the LD50 in data set [23] is greater than 5 mg/kg; in [26] it was greater than 2.5 mg/kg.

As for `CN1CCS/C1=N\C(=O)c1cccnc1`, the median lethal dose (LD50) in data set [23] was 570 mg/kg; in data set [26], 279 mg/kg. For the same molecule, the inhibition in [31] was 76.2%; in data set [32] it was 37.8%; in data set [24], 0%; in data set [25] it was 5%. Besides, the Specific activity in data set [27] worked out at 18400 dpm.

`CC(=O)N[C@@H](Cc1ccccc1)C(=O)/N=C1\SCCN1C`: the inhibition in data set [33] came to 84.7%.

With `CC(=O)NC(Cc1ccccc1)C(=O)/N=C1\SCCN1C` (configuration not stated), the Specific activity in [34] is 60000 dpm; in [27], 24100 dpm. The inhibition in data set [22] is 69%; in data set [35], 28.9%; in data set [24], 8%; in [25] it was 23%. Moreover, the median lethal dose (LD50) in data set [23] is 173 mg/kg; in data set [36], greater than 2000 mg/kg.

With `CN1CCS/C1=N\C(=O)CN`, the median lethal dose (LD50) was found to be 4670 mg/kg in [23] and 549 mg/kg in [26]. For the same molecule, the inhibition in data set [24] is 11%; in [25], 54%.

As to `CN1CCS/C1=N\C(=O)/N=C1\SCCN1C`, the inhibition in [22] is 31.9%; in [25], 0%. Further, the LD50 worked out at 2000 mg/kg in [23] and 1140 mg/kg in [36]. The molecule also yielded a Specific activity in data set [27] of 61200 dpm.

Regarding `CCNC(=O)/N=C1\SCCN1C`, the LD50 in data set [23] was found to be 203 mg/kg; in [26] it was 1110 mg/kg. The molecule also displayed an inhibition in [25] of 0%.

The values above are taken from ChEMBL document CHEMBL1121475, “Inhibitors of indoleethylamine N-methyltransferase. Derivatives of 3-methyl-2-thiazolidinimine. In vitro, in vivo, and metabolic studies” (J Med Chem, 1980).
